Experimental data: ChEMBL document CHEMBL4732059, “Structure-guided modification of isoxazole-type FXR agonists: Identification of a potent and orally bioavailable FXR modulator” (Eur J Med Chem, 2021)
Active and inactive are the calls of the source. The rule behind the calls is not given here.

Experiments:
HepG2 [1] = test: Cytotoxicity against human HepG2 cells assessed as cell viability upto 40 uM after 48 hrs by MTT assay; format: cell-based; settings: hepg2, 48 h
Procedure, shortened: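 HepG2 cells in DMEM/10% FBS seeded at 1×10⁵/mL and grown 24 h, then exposed to 0.1, 1, 10, 40 and 80 µM for 48 h. MTT (5 mg/mL stock) added for 4 h at 37 °C in the dark, formazan dissolved in DMSO, absorbance read at 490 nm; mean ± SD, n = 3.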

[2] = target: T1, Bile acid receptor (Homo sapiens) (UniProt Q96RI1); test: Agonist activity at human FXR in HepG2 cells assessed as nuclear translocation at 1 uM for 16 hrs by immunofluorescence analysis; format: cell-based; settings: filed as agonist
T1 sequence (whole entry): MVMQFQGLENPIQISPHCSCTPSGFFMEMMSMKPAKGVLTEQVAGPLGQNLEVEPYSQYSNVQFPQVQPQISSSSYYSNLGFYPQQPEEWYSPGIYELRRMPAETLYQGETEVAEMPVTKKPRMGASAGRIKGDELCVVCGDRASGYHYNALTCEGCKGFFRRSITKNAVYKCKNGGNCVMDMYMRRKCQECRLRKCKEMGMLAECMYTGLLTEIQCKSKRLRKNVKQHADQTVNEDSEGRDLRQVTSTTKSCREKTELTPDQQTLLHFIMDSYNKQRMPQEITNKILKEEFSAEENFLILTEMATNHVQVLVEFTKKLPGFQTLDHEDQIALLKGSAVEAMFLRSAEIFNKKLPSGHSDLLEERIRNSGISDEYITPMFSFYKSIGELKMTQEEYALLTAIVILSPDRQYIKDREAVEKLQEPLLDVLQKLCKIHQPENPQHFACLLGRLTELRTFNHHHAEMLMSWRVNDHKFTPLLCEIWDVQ

HepG2 [3] = test: Upregulation of FXR level in human HepG2 cells at 1 to 10 uM for 16 hrs by Western blot analysis; format: functional, cell-based; settings: dose 1-10 µM
Procedure, shortened: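 HepG2 cells treated for 16 h, washed, lysed on ice and centrifuged; protein quantified by BCA. Equal protein run on 12% SDS-PAGE and transferred to PVDF. Probed overnight at 4 °C with anti-FXR, […], anti-CYP7A1 or anti-BSEP antibody, then HRP secondary 1 h at 37 °C; ECL detection.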

[4] = Half life in C57BL/6J mouse at 20 mg/kg, po measured upto 24 hrs by LC-MS analysis; format: ADME, organism-based; settings: in vivo
Procedure, shortened: (§1)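 Male C57BL/6J mice (22–24 g, n = 5), single oral dose 20 mg/kg in 0.5% CMC-Na PBS. Plasma sampled at 0.25, 0.5, 1, 2, 4, 8, 12 and 24 h, centrifuged, and supernatant analysed by LC-MS/MS in positive ion mode. Parameters from noncompartmental analysis; mean ± SD, n = 5.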

[5] = Tmax in C57BL/6J mouse at 20 mg/kg, po measured upto 24 hrs by LC-MS analysis; format: ADME, organism-based; settings: in vivo; procedure, shortened: as §1
[6] = Cmax in C57BL/6J mouse at 20 mg/kg, po measured upto 24 hrs by LC-MS analysis; format: ADME, organism-based; set-up: route oral, dose 20 mg/kg, time <=24; settings: in vivo; procedure, shortened: as §1
[7] = AUC (0 to t) in C57BL/6J mouse at 20 mg/kg, po measured upto 24 hrs by LC-MS analysis; format: ADME, organism-based; set-up: route oral, dose 20 mg/kg, time <=24; settings: in vivo; procedure, shortened: as §1

| SMILES | Activity (HepG2 [1]) | Activity [2] | Activity (HepG2 [3]) | half-life [4] [h] | Tmax [5] [h] | Cmax [6] [ng/mL] | AUC(0-t) at 24 h [7] [ng·h/mL] |
| --- | --- | --- | --- | --- | --- | --- | --- |
| CC(C)c1onc(-c2c(Cl)cccc2Cl)c1COc1ccc(/C=C/c2cccc(C(=O)O)c2)c(Cl)c1 | Non-Toxic | Active | – | – | – | – | – |
| O=C(O)c1cccc(NC(=O)N2CCC(OCc3c(-c4ccccc4OC(F)(F)F)noc3C3CC3)CC2)c1 | Non-Toxic | – | Active | 10.6 | 4.8 | 2350 | 36100 |
